In ChEMBL document CHEMBL2331548, “Identification of N-acyl 4-(3-pyridonyl)phenylalanine derivatives and their orally active prodrug esters as dual acting α4β1 and α4β7 receptor antagonists” (Bioorg Med Chem Lett, 2013):
≈ marks a conversion by molar mass, not a printed value.

System: not listed separately
Experiment: Stability in simulated intestinal fluid at pH 7.5 assessed as half life
Assay type: physicochemical
Conditions: simulated gi fluid

Stability | SMILES
Stable | Cc1cc(C(F)(F)F)c(-c2ccc(C[C@H](NC(=O)c3c(Cl)cccc3Cl)C(=O)OCC(C)C)cc2)c(=O)n1C
Stable | CCCOC(=O)[C@H](Cc1ccc(-c2c(C(F)(F)F)cc(C)n(C)c2=O)cc1)NC(=O)c1c(Cl)cccc1Cl
Stable | COCCOC(=O)[C@H](Cc1ccc(-c2c(C(F)(F)F)cc(C)n(C)c2=O)cc1)NC(=O)c1c(Cl)cccc1Cl
Stable | Cc1cc(C(F)(F)F)c(-c2ccc(C[C@H](NC(=O)c3c(Cl)cccc3Cl)C(=O)OCC3CCOC3)cc2)c(=O)n1C (stereo not given in full)

Target: T1, Integrin alpha-4/beta-1 (Homo sapiens, UniProt P05556+P13612)
T1 sequence (P05556 whole entry, one chain of several): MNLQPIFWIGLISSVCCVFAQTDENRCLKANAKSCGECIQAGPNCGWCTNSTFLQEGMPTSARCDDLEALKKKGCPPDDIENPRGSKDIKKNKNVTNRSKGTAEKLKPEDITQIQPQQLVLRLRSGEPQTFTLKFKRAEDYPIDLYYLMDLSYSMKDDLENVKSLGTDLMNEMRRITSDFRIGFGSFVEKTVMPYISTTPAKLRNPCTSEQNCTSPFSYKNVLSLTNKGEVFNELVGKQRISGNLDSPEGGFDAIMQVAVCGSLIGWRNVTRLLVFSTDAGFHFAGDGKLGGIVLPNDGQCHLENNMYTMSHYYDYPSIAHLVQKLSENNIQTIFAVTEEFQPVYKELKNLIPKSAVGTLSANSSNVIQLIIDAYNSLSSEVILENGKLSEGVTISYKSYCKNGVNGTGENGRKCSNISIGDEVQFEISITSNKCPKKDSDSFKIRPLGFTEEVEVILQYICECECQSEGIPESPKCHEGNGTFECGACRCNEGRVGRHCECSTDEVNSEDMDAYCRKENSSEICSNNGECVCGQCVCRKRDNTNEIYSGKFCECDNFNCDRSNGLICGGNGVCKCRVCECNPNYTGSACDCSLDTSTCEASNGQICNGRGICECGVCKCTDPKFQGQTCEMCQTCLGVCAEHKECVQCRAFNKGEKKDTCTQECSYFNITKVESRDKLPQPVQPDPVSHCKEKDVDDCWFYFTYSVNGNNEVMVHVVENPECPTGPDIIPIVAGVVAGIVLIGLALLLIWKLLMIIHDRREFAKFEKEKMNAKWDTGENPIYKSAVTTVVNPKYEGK
Experiment: Inhibition of human VCAM1 binding to integrin alpha4beta1 receptor in human Ramos cells labeled with Calcein AM
Assay type: cell-based
Conditions: not given
Method in brief: (§1)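 Serially diluted compound tested for blocking adhesion of Calcein AM-labelled cells to recombinant human counter-ligand: RAMOS cells on VCAM-1 (α4β1) and RPMI 8866 cells on MAdCAM-1 (α4β7). Cells activated beforehand in Mn2+-containing binding buffer for maximal activation. IC50 taken from fluorescence; RO0270608 run on every plate, and relative potency expressed as fold versus this control because cell activity drifted with passage.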

IC50 [µM] | SMILES
0.463 | Cc1cc(C(F)(F)F)c(-c2ccc(C[C@H](NC(=O)c3c(Cl)cccc3Cl)C(=O)O)cc2)c(=O)n1CC1CC1
0.225 | CCc1cccc(C)c1C(=O)N[C@@H](Cc1ccc(-c2c(C(F)(F)F)cc(C)n(C)c2=O)cc1)C(=O)O

The next lines start with the molecule.

SMILES | IC50 [µM]
Cc1cccc(Cl)c1C(=O)N[C@@H](Cc1ccc(-c2c(C)ccn(C)c2=O)cc1)C(=O)O | 0.226
Cc1cccc(Cl)c1C(=O)N[C@@H](Cc1ccc(-c2c(C)cc(C(F)(F)F)n(C)c2=O)cc1)C(=O)O | 0.267
Cc1cccc(Cl)c1C(=O)N[C@@H](Cc1ccc(NC(=O)c2c(Cl)cccc2Cl)cc1)C(=O)O | 0.01
COCCC1(C(=O)N[C@@H](Cc2ccc(-c3c(C(F)(F)F)cc(C)n(C)c3=O)cc2)C(=O)O)CCCC1 | 0.14

Target: Integrin alpha-4/beta-7 (Homo sapiens) (UniProt P13612+P26010)
Experiment: Inhibition of human MAdCAM1 binding to integrin alpha4beta7 receptor in human RPMI 8866 cells labeled with Calcein AM relative to RO0270608
Assay type: cell-based
Conditions: not given
Method in brief: as §1

Ratio IC50 | SMILES
0.34 | Cc1cc(C(F)(F)F)c(-c2ccc(C[C@H](NC(=O)c3c(Cl)cccc3Cl)C(=O)O)cc2)c(=O)n1CC1CC1
0.7 | CCc1cccc(C)c1C(=O)N[C@@H](Cc1ccc(-c2c(C(F)(F)F)cc(C)n(C)c2=O)cc1)C(=O)O

Further lines, the molecule ahead of its results:

SMILES | Ratio IC50
Cc1cccc(Cl)c1C(=O)N[C@@H](Cc1ccc(-c2c(C)ccn(C)c2=O)cc1)C(=O)O | 0.68
Cc1cccc(Cl)c1C(=O)N[C@@H](Cc1ccc(-c2c(C)cc(C(F)(F)F)n(C)c2=O)cc1)C(=O)O | 2.6
COCCC1(C(=O)N[C@@H](Cc2ccc(-c3c(C(F)(F)F)cc(C)n(C)c3=O)cc2)C(=O)O)CCCC1 | 0.54

System: not listed separately
Experiment: Apparent permeability across human Caco2 cells
Assay type: ADME, cell-based
Conditions: Caco-2

Papp [×10⁻⁶ cm/s] | SMILES
32.5 | Cc1cc(C(F)(F)F)c(-c2ccc(C[C@H](NC(=O)c3c(Cl)cccc3Cl)C(=O)OCC(C)C)cc2)c(=O)n1C
52.6 | CCCOC(=O)[C@H](Cc1ccc(-c2c(C(F)(F)F)cc(C)n(C)c2=O)cc1)NC(=O)c1c(Cl)cccc1Cl
49.9 | COCCOC(=O)[C@H](Cc1ccc(-c2c(C(F)(F)F)cc(C)n(C)c2=O)cc1)NC(=O)c1c(Cl)cccc1Cl
76.4 | Cc1cc(C(F)(F)F)c(-c2ccc(C[C@H](NC(=O)c3c(Cl)cccc3Cl)C(=O)OCC3CCOC3)cc2)c(=O)n1C (stereo not given in full)

System: not listed separately
Experiment: Solubility in simulated intestinal fluid at pH 7.5
Assay type: physicochemical
Conditions: not given

solubility [µg/mL] | SMILES
0.03 (≈ 0.0491 µM) | Cc1cc(C(F)(F)F)c(-c2ccc(C[C@H](NC(=O)c3c(Cl)cccc3Cl)C(=O)OCC3CCOC3)cc2)c(=O)n1C (stereo not given in full)

Target: T2, Integrin alpha-4/beta-7 (Homo sapiens, UniProt P13612+P26010)
T2 sequence (P13612 whole entry): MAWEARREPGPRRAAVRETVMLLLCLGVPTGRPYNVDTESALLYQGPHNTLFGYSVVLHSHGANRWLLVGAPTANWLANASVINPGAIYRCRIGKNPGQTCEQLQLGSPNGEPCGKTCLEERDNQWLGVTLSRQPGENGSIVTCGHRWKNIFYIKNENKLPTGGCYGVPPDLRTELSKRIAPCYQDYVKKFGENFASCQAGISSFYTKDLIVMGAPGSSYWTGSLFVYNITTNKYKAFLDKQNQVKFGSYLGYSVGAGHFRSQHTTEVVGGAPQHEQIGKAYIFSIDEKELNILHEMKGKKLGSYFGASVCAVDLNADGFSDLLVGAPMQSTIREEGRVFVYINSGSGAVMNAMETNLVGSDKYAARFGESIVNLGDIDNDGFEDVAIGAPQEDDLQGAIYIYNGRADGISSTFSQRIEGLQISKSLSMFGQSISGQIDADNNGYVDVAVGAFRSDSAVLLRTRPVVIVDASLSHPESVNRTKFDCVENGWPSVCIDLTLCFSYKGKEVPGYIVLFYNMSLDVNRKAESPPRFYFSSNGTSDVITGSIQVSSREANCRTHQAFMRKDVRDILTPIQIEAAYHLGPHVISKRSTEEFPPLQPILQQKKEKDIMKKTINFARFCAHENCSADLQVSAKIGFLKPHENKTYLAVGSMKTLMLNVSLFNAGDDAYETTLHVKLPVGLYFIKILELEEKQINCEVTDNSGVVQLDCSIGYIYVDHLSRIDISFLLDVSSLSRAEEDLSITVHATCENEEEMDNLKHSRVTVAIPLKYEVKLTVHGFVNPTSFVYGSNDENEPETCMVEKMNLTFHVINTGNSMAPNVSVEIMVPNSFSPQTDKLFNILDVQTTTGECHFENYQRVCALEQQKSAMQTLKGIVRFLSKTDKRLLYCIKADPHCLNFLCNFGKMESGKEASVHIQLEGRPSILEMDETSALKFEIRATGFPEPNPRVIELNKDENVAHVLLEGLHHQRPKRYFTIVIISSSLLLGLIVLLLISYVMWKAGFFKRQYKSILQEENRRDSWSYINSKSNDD
T2 sequence (P26010 whole entry): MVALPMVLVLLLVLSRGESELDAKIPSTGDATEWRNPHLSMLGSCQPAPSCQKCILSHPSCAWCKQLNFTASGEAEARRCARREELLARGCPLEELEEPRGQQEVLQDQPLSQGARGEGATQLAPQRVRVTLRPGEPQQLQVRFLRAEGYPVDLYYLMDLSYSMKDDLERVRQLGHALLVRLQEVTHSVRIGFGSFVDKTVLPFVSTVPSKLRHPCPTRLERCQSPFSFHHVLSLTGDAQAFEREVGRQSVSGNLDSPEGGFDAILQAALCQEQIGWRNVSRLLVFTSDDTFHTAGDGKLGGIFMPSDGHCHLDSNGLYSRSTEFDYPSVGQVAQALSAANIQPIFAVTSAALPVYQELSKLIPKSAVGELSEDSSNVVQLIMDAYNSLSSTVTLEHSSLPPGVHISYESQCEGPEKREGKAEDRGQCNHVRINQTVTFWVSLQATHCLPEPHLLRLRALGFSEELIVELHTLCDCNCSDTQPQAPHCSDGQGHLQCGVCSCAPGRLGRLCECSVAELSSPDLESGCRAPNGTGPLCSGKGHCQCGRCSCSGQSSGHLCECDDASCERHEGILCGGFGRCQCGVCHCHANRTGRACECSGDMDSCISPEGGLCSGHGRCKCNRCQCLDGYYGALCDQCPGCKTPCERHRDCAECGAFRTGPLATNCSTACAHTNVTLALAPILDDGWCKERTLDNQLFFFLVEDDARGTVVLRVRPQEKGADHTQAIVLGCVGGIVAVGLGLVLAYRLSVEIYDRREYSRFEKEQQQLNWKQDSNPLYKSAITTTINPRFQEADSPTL
Experiment: Inhibition of human MAdCAM1 binding to integrin alpha4beta7 receptor in human RPMI 8866 cells labeled with Calcein AM
Assay type: cell-based
Conditions: not given
Method in brief: as §1

IC50 [µM] | SMILES
1.23 | Cc1cc(C(F)(F)F)c(-c2ccc(C[C@H](NC(=O)c3c(Cl)cccc3Cl)C(=O)O)cc2)c(=O)n1CC1CC1
0.767 | CCc1cccc(C)c1C(=O)N[C@@H](Cc1ccc(-c2c(C(F)(F)F)cc(C)n(C)c2=O)cc1)C(=O)O

Continued, molecule first:

SMILES | IC50 [µM]
Cc1cccc(Cl)c1C(=O)N[C@@H](Cc1ccc(-c2c(C)ccn(C)c2=O)cc1)C(=O)O | 0.363
Cc1cccc(Cl)c1C(=O)N[C@@H](Cc1ccc(-c2c(C)cc(C(F)(F)F)n(C)c2=O)cc1)C(=O)O | 0.16
Cc1cccc(Cl)c1C(=O)N[C@@H](Cc1ccc(NC(=O)c2c(Cl)cccc2Cl)cc1)C(=O)O | 0.043
COCCC1(C(=O)N[C@@H](Cc2ccc(-c3c(C(F)(F)F)cc(C)n(C)c3=O)cc2)C(=O)O)CCCC1 | 0.671

System: not listed separately
Experiment: Solubility in simulated gastric fluid at pH 2.0
Assay type: physicochemical
Conditions: simulated gastric fluid, read-out: solubility

solubility [µg/mL] | SMILES
0.03 (≈ 0.0491 µM) | Cc1cc(C(F)(F)F)c(-c2ccc(C[C@H](NC(=O)c3c(Cl)cccc3Cl)C(=O)OCC3CCOC3)cc2)c(=O)n1C (stereo not given in full)

Same assay, conditions: simulated gi fluid, BLD = below limit of detection

solubility | SMILES
BLD | Cc1cc(C(F)(F)F)c(-c2ccc(C[C@H](NC(=O)c3c(Cl)cccc3Cl)C(=O)OCC(C)C)cc2)c(=O)n1C
BLD | CCCOC(=O)[C@H](Cc1ccc(-c2c(C(F)(F)F)cc(C)n(C)c2=O)cc1)NC(=O)c1c(Cl)cccc1Cl
BLD | COCCOC(=O)[C@H](Cc1ccc(-c2c(C(F)(F)F)cc(C)n(C)c2=O)cc1)NC(=O)c1c(Cl)cccc1Cl

Target: T1, Integrin alpha-4/beta-1
Experiment: Inhibition of human VCAM1 binding to integrin alpha4beta1 receptor in human Ramos cells labeled with Calcein AM relative to RO0270608
Assay type: cell-based
Conditions: not given
Method in brief: as §1

Ratio IC50 | SMILES
0.03 | Cc1cc(C(F)(F)F)c(-c2ccc(C[C@H](NC(=O)c3c(Cl)cccc3Cl)C(=O)O)cc2)c(=O)n1CC1CC1
0.41 | CCc1cccc(C)c1C(=O)N[C@@H](Cc1ccc(-c2c(C(F)(F)F)cc(C)n(C)c2=O)cc1)C(=O)O

More lines, now with the values behind:

SMILES | Ratio IC50
Cc1cccc(Cl)c1C(=O)N[C@@H](Cc1ccc(-c2c(C)ccn(C)c2=O)cc1)C(=O)O | 0.23
Cc1cccc(Cl)c1C(=O)N[C@@H](Cc1ccc(-c2c(C)cc(C(F)(F)F)n(C)c2=O)cc1)C(=O)O | 0.06
COCCC1(C(=O)N[C@@H](Cc2ccc(-c3c(C(F)(F)F)cc(C)n(C)c3=O)cc2)C(=O)O)CCCC1 | 0.75
